Test results taken from PMC9290029 (ACS Medicinal Chemistry Letters, 2022).

Key:
human NHE3 = biological target: T1, human NHE3 (Homo sapiens, UniProt P48764); experiment: Cell-based human NHE3 inhibition assay; conditions: species not stated; data not shown
T1 sequence (P48764 26-834): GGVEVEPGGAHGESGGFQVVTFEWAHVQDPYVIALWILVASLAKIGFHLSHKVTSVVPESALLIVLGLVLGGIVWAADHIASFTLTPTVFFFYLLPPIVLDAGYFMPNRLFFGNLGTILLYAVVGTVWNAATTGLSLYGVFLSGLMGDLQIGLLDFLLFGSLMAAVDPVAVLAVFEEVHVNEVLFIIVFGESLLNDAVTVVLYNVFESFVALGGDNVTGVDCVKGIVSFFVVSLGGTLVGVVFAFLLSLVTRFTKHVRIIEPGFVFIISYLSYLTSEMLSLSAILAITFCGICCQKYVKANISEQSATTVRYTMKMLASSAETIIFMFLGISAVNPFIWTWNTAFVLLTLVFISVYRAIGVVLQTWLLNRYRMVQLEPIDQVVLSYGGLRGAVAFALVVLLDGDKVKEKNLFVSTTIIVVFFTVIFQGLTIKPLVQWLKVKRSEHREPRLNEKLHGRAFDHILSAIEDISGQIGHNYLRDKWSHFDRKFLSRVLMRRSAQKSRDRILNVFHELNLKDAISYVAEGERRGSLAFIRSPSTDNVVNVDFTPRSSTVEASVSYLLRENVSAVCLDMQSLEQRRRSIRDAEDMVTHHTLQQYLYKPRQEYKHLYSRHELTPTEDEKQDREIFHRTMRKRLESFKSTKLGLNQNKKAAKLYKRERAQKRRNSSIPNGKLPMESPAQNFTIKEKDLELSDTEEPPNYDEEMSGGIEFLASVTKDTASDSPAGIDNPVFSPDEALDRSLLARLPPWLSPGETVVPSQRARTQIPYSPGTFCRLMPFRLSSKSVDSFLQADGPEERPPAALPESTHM
How it was run: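 Cell deacidification assay in transfected opossum kidney cells overexpressing human or rat NHE3. Test compounds are applied across a dose range, and inhibition of intracellular pH recovery is followed with a pH-sensitive dye. Potency is reported as pIC50 for each species.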

[1] = Pharmacokinetic assessments in rats; type: in vivo, Sprague Dawley rats; conditions: for metabolites detected in plasma (Cmax at 30 mpk): rats, oral; for AUC: male, Sprague-Dawley, rat, plasma, po
Sprague Dawley rats = experiment: Rat stool and urine content, stool form scoring; type: in vivo; conditions: for Increase in stool water: criterion: 10% increase from control; for Stool water dose-response: oral 0.1–3.0 mg/kg, criterion: Yes
How it was run: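 Rats are dosed orally, 3 mg/kg for screening or 0.1, 0.3, 1.0 and 3.0 mg/kg for dose-response, then held in metabolic cages. Urine sodium reduction is measured at 16 h (n = 6 per group; mean ± SEM; one-way ANOVA with Dunnett's test versus vehicle). Stool form is scored 1 (normal) to 5 (watery), and fecal water is given as percent water by weight and percent of control.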

humans = conditions: clinical trials, cited from earlier work
[2] = system: dialysis patients with hyperphosphatemia; conditions: cited from earlier work

CN1Cc2c(Cl)cc(Cl)cc2[C@H](c2cccc(S(=O)(=O)NCCOCCOCCNC(=O)Nc3ccc(NC(=O)NCCOCCOCCNS(=O)(=O)c4cccc([C@@H]5CN(C)Cc6c(Cl)cc(Cl)cc65)c4)cc3)c2)C1 [Compound 26]
inhibition in the cell assay (maximum reached) (human NHE3): < 100%
metabolites detected in plasma (Cmax at 30 mpk) [1]: No metabolites detected
Increase in stool water (Sprague Dawley rats): Yes
Stool water dose-response (Sprague Dawley rats): Yes

CN1Cc2c(Cl)cc(Cl)cc2C(c2ccc(S(=O)(=O)NCCOCCOCCNC(=O)NCCOCCOCCNS(=O)(=O)c3ccc(C4CN(C)Cc5c(Cl)cc(Cl)cc54)cc3)cc2)C1 (stereo not drawn) [Compound 23]
AUC ([1]; 17 mg/kg): < 8 ng·h/mL

CN1Cc2c(Cl)cc(Cl)cc2C(c2cccc(S(N)(=O)=O)c2)C1 (stereo not drawn) [Compound 1]
pharmacodynamic (PD) effect in PK studies ([1]; Sprague–Dawley rats): absence of a pharmacodynamic (PD) effect

CN1Cc2c(Cl)cc(Cl)cc2C(c2ccc(S(=O)(=O)NCCOCCOCCOCCNC(=O)NCCOCCOCCOCCNS(=O)(=O)c3ccc(C4CN(C)Cc5c(Cl)cc(Cl)cc54)cc3)cc2)C1 (stereo not drawn) [Compound 35]
AUC ([1]; 5.3 mg/kg): < 19 ng·h/mL

CN1Cc2c(Cl)cc(Cl)cc2[C@H](c2cccc(S(=O)(=O)NCCOCCOCCNC(=O)NCCCCNC(=O)NCCOCCOCCNS(=O)(=O)c3cccc([C@@H]4CN(C)Cc5c(Cl)cc(Cl)cc54)c3)c2)C1 [Compound 28, tenapanor]
metabolites detected in plasma (Cmax at 30 mpk) [1]: No metabolites detected
Increase in stool water (Sprague Dawley rats): Yes
Stool water dose-response (Sprague Dawley rats): Yes
stool consistency (humans; versus the placebo): softened stool consistency in a dose-dependent manner
stool frequency and weight (humans; versus the placebo): increased stool frequency and weight
plasma concentrations (humans; humans, below the quantification limit in >95% of all plasma samples): < 0.5 ng/mL
plasma samples below the quantification limit (0.5 ng/mL) (humans; humans): > 95%
serum phosphorus levels [2]: lowered serum phosphorus levels

CN1Cc2c(Cl)cc(Cl)cc2C(c2cccc(S(=O)(=O)NCCOCCOCCNC(=O)c3ccc(C(=O)NCCOCCOCCNS(=O)(=O)c4cccc(C5CN(C)Cc6c(Cl)cc(Cl)cc65)c4)cc3)c2)C1 (stereo not drawn) [Compound 20]
AUC ([1]; 22 mg/kg): < 8 ng·h/mL

CN1Cc2c(Cl)cc(Cl)cc2C(c2cccc(S(=O)(=O)NCCOCCOCCOCCNC(=O)NCCOCCOCCOCCNS(=O)(=O)c3cccc(C4CN(C)Cc5c(Cl)cc(Cl)cc54)c3)c2)C1 (stereo not drawn) [Compound 38]
AUC ([1]; 1.8 mg/kg): < 75 ng·h/mL

CN1Cc2c(Cl)cc(Cl)cc2C(c2ccc(S(=O)(=O)NCCOCCOCCNC(=O)c3ccc(C(=O)NCCOCCOCCNS(=O)(=O)c4ccc(C5CN(C)Cc6c(Cl)cc(Cl)cc65)cc4)cc3)cc2)C1 (stereo not drawn) [Compound 21]
AUC ([1]; 23 mg/kg): < 8 ng·h/mL

CN1Cc2c(Cl)cc(Cl)cc2C(c2cccc(S(=O)(=O)NCCOCCOCCNC(=O)NCCOCCOCCNS(=O)(=O)c3cccc(C4CN(C)Cc5c(Cl)cc(Cl)cc54)c3)c2)C1 (stereo not drawn) [Compound 22]
AUC ([1]; 11 mg/kg): < 19 ng·h/mL

CN1Cc2c(Cl)cc(Cl)cc2C(c2cccc(S(=O)(=O)NCCOCCOCCOCCNC(=O)CCC(=O)NCCOCCOCCOCCNS(=O)(=O)c3cccc(C4CN(C)Cc5c(Cl)cc(Cl)cc54)c3)c2)C1 (stereo not drawn) [Compound 44]
AUC ([1]; 28 mg/kg): < 8 ng·h/mL

CN1Cc2c(Cl)cc(Cl)cc2C(c2ccc(S(=O)(=O)NCCOCCOCCOCCNC(=O)c3ccc(C(=O)NCCOCCOCCOCCNS(=O)(=O)c4ccc(C5CN(C)Cc6c(Cl)cc(Cl)cc65)cc4)cc3)cc2)C1 (stereo not drawn) [Compound 37]
AUC ([1]; 19 mg/kg): < 9 ng·h/mL
